Test results: the RNAGym collection of RNA variant scans (doi:10.1101/gad.245936.114)
Variants at the floor of the assay were thinned out.

B1: tRNA (parent)
chain: CUCUCGGUAGCCAAGUUGGUUUAAGGCGCAAGACUUUAAUUUAUCACUACGAAAUCUUGAGAUCGGGCGUUCGACUCGCCCCCGGGAGAUUUUUUCCUCGAGCAA

Variants of: B1
Test: nonsense suppression (GFP-seq) (ratio to wild type); higher = more function; SUP4oc tRNA, yeast GFP reporter sort-seq
Procedure, shortened: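 Yeast were grown in raffinose/galactose medium with 80 mg/L adenine, each strain bearing a genome-integrated ochre-suppressor tRNA variant from a ~3% random-mutation library, a galactose-driven GFP ochre reporter, and RFP. After sorting into GFP/RFP bins, every bin was sequenced on an Illumina platform at phred ≥30. The GFPSEQ value, a measure of nonsense suppression, is the weighted bin median GFP/RFP relative to the unmutated parent tRNA, using each variant's estimated cell share per bin as the weight. Only variants with ≥100 reads and ≥30 cells were included.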

Variant | nonsense suppression
C12U G25C U57G C83G | ≤ 0.026
A9U U57G G65C | ≤ 0.026
A9U G28C G85A | 0.0603
A13C C72U | 0.23
C11G A24G A74G | ≤ 0.026
C12U C79U | 0.205
C11U U55A G61C G88C | ≤ 0.026
G10A G32C G88C | ≤ 0.026
G10A A33C C34U | ≤ 0.026
A13C A87G | 0.127
A13C A87C | 0.0539
C11G G26C A30C | ≤ 0.026
C12U C27U G61C | ≤ 0.026
A9U G61A | 0.195
A9U G61C | 0.197
A9U G61U | 0.573
C12G A33U U55C C72A G73A U76C | ≤ 0.026
A9U G10A | 0.0292
A9U U20G | 0.12
C12U A13U C79U | 0.0331
C11A C12U G59A U71A | ≤ 0.026
A13C G18C G26U G61C | ≤ 0.026
A9U G84U | 0.0747
A9U G84A | 0.138

Variant | nonsense suppression
G10A G78U | 0.0324
G10A G78A | 0.0314
G10U G85C | ≤ 0.026
C12U U55G U70G C83U | ≤ 0.026
C12U C29U | 0.206
C12U G25A G61C | 0.823
A9U G86A | 0.0496
C11G A33G | ≤ 0.026
G10A U63G | 0.0314
C11G U20C G25U U63G C75A G78C | ≤ 0.026
C11A A14G U63C | ≤ 0.026
G10U G66U G85A | ≤ 0.026
C11U U63G | 0.034
C12U A23C U70C | ≤ 0.026
A9U U55A | ≤ 0.026
C12A G28C A31G U57G | ≤ 0.026
C11A U71C A89G | ≤ 0.026
C11G C56G G84U | ≤ 0.026
C12U C56G | ≤ 0.026
C12U C56U | ≤ 0.026
G10U G32C | ≤ 0.026
G10U U20G U57C | ≤ 0.026
A13C G61A C75G | 0.761
A9U C77U | 0.0389

Variant | nonsense suppression
A13C C29U | 0.806
C11U C75A | 0.168
G10U A31G | ≤ 0.026
A13C A62G | 0.0702
C12G A33U | ≤ 0.026
C12U G18U A30C G84A A89C | ≤ 0.026
A13C C64U | 0.0428
C12A A33G G67U | ≤ 0.026
A13C G61A | 0.852
A13C U16A | 1.17
A13C U16C | 1.12
C11U A24G G26C U71A | ≤ 0.026
C11A G26A U70A | ≤ 0.026
C11A U17C | ≤ 0.026
C12U A13C U20C A60C G85A | ≤ 0.026
G10U C29A | ≤ 0.026
C12U G26U G84A | ≤ 0.026
C12U G25A A74G | ≤ 0.026
A13C A14U | 0.206
A13C C77U | 0.0493
G10C U71A A74U A87C | ≤ 0.026
C11A U16C | ≤ 0.026
A13C G84C | 0.0388
A13C G84A | 0.175

Variant | nonsense suppression
C11G C34A U63A G65C | ≤ 0.026
C12U U63G | 0.121
C12U U63A | 0.697
A13C A31U G61C | ≤ 0.026
C12G U70A | ≤ 0.026
C12U U16C G28A | 0.295
C11U G85C A87G | ≤ 0.026
C11A A30C U57A | ≤ 0.026
G10A G85U | ≤ 0.026
C11U G18U U58G | ≤ 0.026
G10C C79U | ≤ 0.026
A9U G19C G65C A74C | ≤ 0.026
G10A C72A C80A | ≤ 0.026
G10U C12G A31U G32U C68G | ≤ 0.026
G10A A54C | 0.0309
G10U G84A G86U | ≤ 0.026
C11U A62G U63A | ≤ 0.026
C12U A31G G65A | ≤ 0.026
A9U U35G G73A A74U | ≤ 0.026
C11U G32U G69C G85C | ≤ 0.026
G10A U58A A62G U70A | ≤ 0.026
C11U C27G A74G | ≤ 0.026
C12G U71G | 0.859
A13C A60C | 0.29

Variant | nonsense suppression
A13C A60G | 0.392
A13C A60U | 1.07
C11A A54C G59A U71C C80A G88C | ≤ 0.026
C12U U76C | 0.818
C12U U76G | 0.0906
C12U U76A | 0.244
G10C G19U C64G | ≤ 0.026
A13C G61U A87C | ≤ 0.026
C12U U16C | 0.853
C12U U16G | 0.785
C12G A54G U57G A60U C77U | ≤ 0.026
C11G U16G U58A G61A G67C | ≤ 0.026
A13C C27U | 0.0494
G10A G28C G61C | ≤ 0.026
C12U C27U | 0.121
C12U C81A | 0.0405
C11G U17C U21C U63C | ≤ 0.026
C11A A60C | ≤ 0.026
A13C U17G | 0.958
A13C C80U | 0.179
C11G A23G C34A C81U | ≤ 0.026
A9U U63C | 0.0507
C11U G18U A60G | ≤ 0.026
C12A A89G | ≤ 0.026

Variant | nonsense suppression
G10U A13C | 0.0296
A9U G28A C75U | 0.0978
A13C G67A | 0.0799
A9U C75U | 0.656
A13C A30U G85A | 0.157
C12G U17C U21G | ≤ 0.026
A13C A89G | 0.122
A13C G25A | 0.0288
A13C U17A A31G | 0.849
C11G A13U A62C | ≤ 0.026
C12U A13C U20A | ≤ 0.026
A9U U17C | 0.128
C11U G18C U20G U76G | ≤ 0.026
A9U G85C | 0.0283
G10C G15U A33U | ≤ 0.026
C11A U71A | ≤ 0.026
C11A U71C | ≤ 0.026
C12A A24C | 0.035
C11G G59A C64A | ≤ 0.026
C12U C64A | ≤ 0.026
C12U C64U | ≤ 0.026
C11G C80G | ≤ 0.026
C11G U16G G66A | ≤ 0.026
A13C C75U G85U | 0.333

Variant | nonsense suppression
G10C G26U G86A G88A | ≤ 0.026
C12U A13G | 0.153
C12U A13C | 0.2
C12U A13U | 0.626
C12U C29G U35A | ≤ 0.026
G10A G59A | ≤ 0.026
A13C U17C U22G G85A | 0.81
G10A A31C | ≤ 0.026
C11A A30G | 0.0331
G10C C27G G73C | ≤ 0.026
C12U A23G | 0.0776
C11G A24U A62C C68G | ≤ 0.026
A9U G25U G26C C64A G65A G73A | ≤ 0.026
G10A A14C C82A | ≤ 0.026
G10A G32C | ≤ 0.026
G10A A60C G66C G78A | ≤ 0.026
G10C G15C G32U U63A | ≤ 0.026
C12U A13G U21A | 0.0262
G10U U21C A74U | ≤ 0.026
C11U A89C | ≤ 0.026
C12U A30G | 0.363
G10A A13C | 0.0618
C11G A31G | ≤ 0.026
